Measurements taken from ChEMBL document CHEMBL1157809, “Bioactive norditerpenoids from the soft coral Sinularia gyrosa” (Bioorg Med Chem, 2010).
Converted amounts (≈) assume the structure as drawn. The source made the active and inactive calls. No cut-off for these calls is given here.

Legend:
A549 = test: Cytotoxicity against human A549 cells by MTT assay; format: functional; details: read-out: ED50 (the source's name)
Summary of the method: (§1)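 Modified MTT colorimetric assay on P-388 mouse lymphocytic leukemia, HT-29 and A549 tumor cells; read-out ED50. Mithramycin as positive control.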

P388 = test: Cytotoxicity against mouse P388 cells by MTT assay; format: functional; details: read-out: ED50 (the source's name); summary of the method: as §1
HT-29 = test: Cytotoxicity against human HT-29 cells by MTT assay; format: functional; details: read-out: ED50 (the source's name); summary of the method: as §1
Human betaherpesvirus 5 = test: Antiviral activity against HCMV infected in HEL cells assessed as inhibition of virus-induced cytopathic effect after 7 days; format: functional, organism-based; details: Human betaherpesvirus 5, HEL, 168 h; for EC50: read-out: ED50 (the source's name)
Summary of the method: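 Confluent human embryonic lung (HEL) cells preincubated 1 h with or without various compound concentrations, then infected with HCMV at 1000 pfu per well. IC50 taken as concentration reducing virus-induced cytopathic effect by 50% after seven days versus untreated control.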

RAW264.7 [1] = test: Antiinflammatory activity in mouse RAW264.7 cells assessed as inhibition of LPS-induced iNOS expression at 10 uM by immunoblot analysis
RAW264.7 [2] = test: Antiinflammatory activity in mouse RAW264.7 cells assessed as inhibition of LPS-induced COX2 expression at 10 uM by immunoblot analysis; format: functional
Summary of the method: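 Murine RAW 264.7 macrophages cultured in DMEM with 10% heat-inactivated FBS at 37 °C, 5% CO2. Cells were stimulated with LPS with or without compound. COX-2 protein was measured by immunoblot, with β-actin as housekeeping reference, and expressed as % of LPS-stimulated control cells. Statistics: one-way ANOVA, Student–Newman–Keuls post hoc test, P<0.05.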

In the case of `C=C(C)[C@H]1C/C=C2/C(=O)O[C@H](C/C(C)=C/C(=O)[C@H](OC)CC(=O)C1)[C@H]2O` [GYROSANOLIDE C], the EC50 (A549) is reported as over 20 µg/mL, the EC50 (P388) is reported as over 20 µg/mL and the EC50 (HT-29) is reported as over 20 µg/mL. For the same compound, the EC50 (Human betaherpesvirus 5) was over 50 µg/mL, the inhibition at 10 µM (RAW264.7 [1]) was 10.6% and the Activity (RAW264.7 [2]) was “inactive”.

`C=C(C)[C@H]1C/C=C2/C(=O)O[C@H](C/C(C)=C/C(=O)[C@@H](O)CC(=O)C1)[C@H]2O` [GYROSANOLIDE A] gave an EC50 (A549) of over 20 µg/mL, an EC50 (P388) of over 20 µg/mL and an EC50 (HT-29) of over 20 µg/mL. For the same compound, the EC50 (Human betaherpesvirus 5) was over 50 µg/mL, the inhibition at 10 µM (RAW264.7 [1]) was 55.2% and the Activity (RAW264.7 [2]) was “inactive”.

Compound `C=C(C)[C@@H]1CC(=O)C[C@]23O[C@]4(C)C[C@H]5OC(=O)[C@H]([C@H]5[C@H]4C2=O)[C@H]3C1` has an EC50 (A549) of over 20 µg/mL, an EC50 (P388) of over 20 µg/mL and an EC50 (HT-29) of over 20 µg/mL. The EC50 (Human betaherpesvirus 5) was over 50 µg/mL.

`C=C(C)[C@H]1C/C=C2/C(=O)O[C@H](C/C(C)=C\C(=O)[C@@H](O)CC(=O)C1)[C@H]2O` [GYROSANOLIDE B] showed an EC50 (A549) of over 20 µg/mL, an EC50 (P388) of over 20 µg/mL and an EC50 (HT-29) of over 20 µg/mL. The EC50 (Human betaherpesvirus 5) was over 50 µg/mL, the inhibition at 10 µM (RAW264.7 [1]) was 18.6% and the Activity (RAW264.7 [2]) was “inactive”.

`C=C(C)[C@@H]1CC(=O)C[C@H]2O[C@](C)(CC2=O)C[C@@H](O)[C@@H]2O[C@]2(C(=O)OC)[C@@H](O)C1` [GYROSANIN A] showed an EC50 (A549) of over 20 µg/mL, an EC50 (P388) of 3.6 µg/mL (≈ 9.08 µM) and an EC50 (HT-29) of over 20 µg/mL. The EC50 (Human betaherpesvirus 5) was over 50 µg/mL, the inhibition at 10 µM (RAW264.7 [1]) was 66.9% and the Activity (RAW264.7 [2]) was “inactive”.

With `C=C(C)[C@@H]1CC(=O)CC2=C(C1)[C@@H]1C(=O)O[C@@H]3C[C@](C)(O)[C@H](C2=O)[C@H]13` [SCABROLIDE A] the EC50 (A549) was over 20 µg/mL, the EC50 (P388) was over 20 µg/mL and the EC50 (HT-29) was over 20 µg/mL. It also gave an EC50 (Human betaherpesvirus 5) of over 50 µg/mL.

For `C=C(C)[C@H]1CCC2=C[C@@H](C[C@@]3(C)CC(=O)[C@H](CC(=O)C1)O3)OC2=O`, the EC50 (A549) was over 20 µg/mL, the EC50 (P388) was over 20 µg/mL and the EC50 (HT-29) was over 20 µg/mL. The EC50 (Human betaherpesvirus 5) was over 50 µg/mL.

For `CO[C@H](C(=O)[C@@H](O)[C@@H](C)O)[C@@H]1Cc2cc3cc(O[C@H]4C[C@@H](O[C@@H]5C[C@@H](O)[C@H](O)[C@@H](C)O5)[C@H](O)[C@@H](C)O4)c(C)c(O)c3c(O)c2C(=O)[C@H]1O[C@H]1C[C@@H](O[C@@H]2C[C@@H](O)[C@@H](O[C@@H]3C[C@](C)(O)[C@H](O)[C@@H](C)O3)[C@@H](C)O2)[C@H](O)[C@@H](C)O1` [PLICAMYCIN], the EC50 (A549) was 0.07 µg/mL (≈ 0.0645 µM), the EC50 (P388) was 0.06 µg/mL (≈ 0.0553 µM) and the EC50 (HT-29) was 0.08 µg/mL (≈ 0.0737 µM).

`C=C(C)[C@@H]1CC(=O)[C@H]2[C@H](C1)[C@@H]1C(=O)O[C@@H]3C[C@@]4(C)O[C@@H]2C(=O)[C@@H]4[C@H]13` was tested, and the EC50 (A549) was over 20 µg/mL, the EC50 (P388) was over 20 µg/mL and the EC50 (HT-29) was over 20 µg/mL. It also gave an EC50 (Human betaherpesvirus 5) of over 50 µg/mL.

With `C=C(C)[C@@H]1CC(=O)C[C@@H]2O[C@](C)(CC2=O)C[C@@H]2C=C(C(=O)O2)[C@@H](O)C1` [GYROSANOLIDE F] the EC50 (A549) was over 20 µg/mL, the EC50 (P388) was over 20 µg/mL and the EC50 (HT-29) was over 20 µg/mL. For the same compound, the EC50 (Human betaherpesvirus 5) was over 50 µg/mL.

`C=C(C)[C@H]1C/C=C2/C(=O)O[C@H](C[C@@]3(C)CC(=O)[C@@H](CC(=O)C1)O3)[C@H]2O` was tested, and the EC50 (A549) was over 20 µg/mL, the EC50 (P388) was over 20 µg/mL and the EC50 (HT-29) was over 20 µg/mL. The IC50 (Human betaherpesvirus 5) was 1.9 µg/mL (≈ 5.45 µM), the inhibition at 10 µM (RAW264.7 [1]) was 10.2% and the Activity (RAW264.7 [2]) was “inactive”.

Compound `C=C(C)[C@H]1C/C=C(/C(=O)OC)CC(=O)C[C@@]2(C)CC(=O)[C@H](CC(=O)C1)O2` has an EC50 (A549) of over 20 µg/mL, an EC50 (P388) of over 20 µg/mL and an EC50 (HT-29) of over 20 µg/mL. The EC50 (Human betaherpesvirus 5) was over 50 µg/mL.

`C=C(C)[C@H]1C/C=C2/C(=O)O[C@H](C[C@@]3(C)CC(=O)[C@H](CC(=O)C1)O3)[C@H]2O` gave an EC50 (A549) of over 20 µg/mL, an EC50 (P388) of over 20 µg/mL and an EC50 (HT-29) of over 20 µg/mL. The EC50 (Human betaherpesvirus 5) was over 50 µg/mL, the inhibition at 10 µM (RAW264.7 [1]) was 17.4% and the Activity (RAW264.7 [2]) was “inactive”.

For `C=C(C)[C@H]1CCC2=C[C@H](C[C@@]3(C)CC(=O)[C@@H](CC(=O)C1)O3)OC2=O` [GYROSANOLIDE E], the EC50 (A549) was over 20 µg/mL, the EC50 (P388) was over 20 µg/mL and the EC50 (HT-29) was over 20 µg/mL. For the same compound, the EC50 (Human betaherpesvirus 5) was over 50 µg/mL.

For `C=C(C)[C@H]1CC[C@]23O[C@H]2[C@@H](C[C@@]2(C)CC(=O)[C@@H](CC(=O)C1)O2)OC3=O`, the EC50 (A549) was over 20 µg/mL, the EC50 (P388) was over 20 µg/mL and the EC50 (HT-29) was over 20 µg/mL. The EC50 (Human betaherpesvirus 5) was over 50 µg/mL, the inhibition at 10 µM (RAW264.7 [1]) was 47.2% and the Activity (RAW264.7 [2]) was “inactive”.

`C=C(C)[C@H]1CCC2=C[C@@H](C/C(C)=C/C(=O)[C@H](O)CC(=O)C1)OC2=O` [GYROSANOLIDE D] was tested, and the EC50 (A549) was over 20 µg/mL, the EC50 (P388) was over 20 µg/mL and the EC50 (HT-29) was over 20 µg/mL. It also gave an EC50 (Human betaherpesvirus 5) of over 50 µg/mL.

`C=C(C)[C@H]1CCC2=C[C@@H](C[C@@]3(C)CC(=O)[C@@H](CC(=O)C1)O3)OC2=O` showed an EC50 (A549) of over 20 µg/mL, an EC50 (P388) of over 20 µg/mL and an EC50 (HT-29) of over 20 µg/mL. It also gave an EC50 (Human betaherpesvirus 5) of over 50 µg/mL.

In the case of `C=C(C)[C@@H]1CC(=O)CC2=C(C1)[C@@H]1C(=O)O[C@@H]3CC(C)=C(C2=O)[C@H]13` [YONAROLIDE], the EC50 (A549) is reported as over 20 µg/mL, the EC50 (P388) is reported as over 20 µg/mL and the EC50 (HT-29) is reported as over 20 µg/mL. For the same compound, the EC50 (Human betaherpesvirus 5) was over 50 µg/mL.

`O=C(/C=C/c1ccc(O)c(O)c1)OCCc1ccccc1` [CAFFEIC ACID PHENETHYL ESTER] gave an inhibition at 10 µM (RAW264.7 [1]) of 1.5%.

`C=C(C)[C@@H]1CC(=O)C[C@H]2O[C@](C)(CC2=O)C[C@H]2OC(=O)[C@@]3(O[C@H]23)[C@@H](O)C1` gave an EC50 (A549) of over 20 µg/mL, an EC50 (P388) of over 20 µg/mL and an EC50 (HT-29) of over 20 µg/mL. The EC50 (Human betaherpesvirus 5) was over 50 µg/mL, the inhibition at 10 µM (RAW264.7 [1]) was 56.3% and the Activity (RAW264.7 [2]) was “inactive”.
